A short description of test [1]: inhibitors of TNFa-induced NFkB p65 translocation, primary screen, imaging, HUVEC, MLSMR starter and 10KST1 sets (AID 438;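 active means inhibition above 20% together with a positive visual image hit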;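 further: compound added about 3h40 before a 20 min TNFalpha stimulation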;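 on inhibition: signal is the nuclear over cytoplasmic p65 intensity ratio per well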). The following applies: HUVEC TNFa-induced p65 nuclear translocation; cell count: measured here: nuclei count (cytotoxicity indicator), at 2.08 µM; inhibition: at 2 µM, stronger effect = higher value, 0% TNFa-plus-vehicle, 100% no-TNFa wells.
Test [2] can be described thus: inhibitors of mutant huntingtin aggregation, primary screen, imaging, exon1htt(103Q)mCFP cells, high-content imaging (AID 483;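 active means visual image review flags a hit and inhibition of aggregation exceeds 20%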;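 further: compound exposure lasted 3 days before fixation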;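 on nuclei count: percent of the per-plate median nuclei count of sample wells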). Particulars: exon1htt(103Q)mCFP cell line, aggregate imaging, at 2 µM; inhibition of aggregation: stronger effect = higher value; nuclei count: measured here: cell count, toxicity.
Test [3] is described as follows: inhibitors of E-selectin induction by TNFa, primary screen, imaging, HUVEC, immunofluorescence, MLSMR starter and 10KST1 sets (AID 487;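 active means visually confirmed hit in the image check and inhibition above 20%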;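 on inhibition: signal is fraction of cell area covered by stained E-selectin grains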;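 on nuclei count: 100% = median nuclei count of all wells on the same plate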). The following applies: HUVEC TNFalpha-induced E-selectin immunofluorescence imaging, at 2 µM; inhibition: stronger effect = higher value; nuclei count: measured here: cell number, toxicity.
Test [4] has as its target Voltage-gated potassium channel subunit beta-2 (Rattus norvegicus) (UniProt P62483). Nature of the test: KvBeta enzyme negative modulators, primary screen, biochemical, NADPH fluorescence (AID 622;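 active means fluorescence slope higher than the sample average by over 3 SD, cut at about -0.22 in these data, passing the limit was not always enough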;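 further: slope of raw intensity against log time taken from 70 to 1610 s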). Particulars: recombinant KvBeta, 4-cyanobenzaldehyde reduction, at 10 µM, stronger effect = higher value.
Test [5] shares this target. Nature of the test: KvBeta positive modulators, primary screen, biochemical, NADPH fluorescence (AID 623;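 active means NADPH fluorescence slope more negative than the mean of all samples by about 3 SD, 99.7% confidence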;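 further: fluorescence intensity change per second fitted from 20 to 320 s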). Particulars: Recombinant KvBeta, NADPH fluorescence decrease slope, 10 min; at 10 µM; stronger effect = lower value.
In test [6] the target is Muscarinic acetylcholine receptor M4 (Homo sapiens) (UniProt P08173). Nature of the test: compounds altering M4/GIRK thallium flux, either direction, primary screen, M4 allosteric agonist project, cell-based, HEK293 M4/GIRK, BTC-AM (AID 625).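 Further: thallium influx through GIRK channels coupled to M4 in HEK293 cells with BTC-AM dye.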 Particulars: at 10 µM, actives lie on both sides. The gist of the method: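 Material: M4/GIRK1/GIRK2 stable HEK293 cell line. Medium: pH 7.3 thallium assay buffer. Dosing: single compound concentration, 10 µM final. Schedule: 1 h dye loading, 2 min kinetic read. Measured by: kinetic fluorescence with BTC-AM dye. Read-out: post-addition slope, 15–24 s, of baseline-normalized fluorescence. Benchmarks: carbachol and DMSO controls.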
Muscarinic acetylcholine receptor M4 (Homo sapiens), sequence (P08173 whole entry, looked up): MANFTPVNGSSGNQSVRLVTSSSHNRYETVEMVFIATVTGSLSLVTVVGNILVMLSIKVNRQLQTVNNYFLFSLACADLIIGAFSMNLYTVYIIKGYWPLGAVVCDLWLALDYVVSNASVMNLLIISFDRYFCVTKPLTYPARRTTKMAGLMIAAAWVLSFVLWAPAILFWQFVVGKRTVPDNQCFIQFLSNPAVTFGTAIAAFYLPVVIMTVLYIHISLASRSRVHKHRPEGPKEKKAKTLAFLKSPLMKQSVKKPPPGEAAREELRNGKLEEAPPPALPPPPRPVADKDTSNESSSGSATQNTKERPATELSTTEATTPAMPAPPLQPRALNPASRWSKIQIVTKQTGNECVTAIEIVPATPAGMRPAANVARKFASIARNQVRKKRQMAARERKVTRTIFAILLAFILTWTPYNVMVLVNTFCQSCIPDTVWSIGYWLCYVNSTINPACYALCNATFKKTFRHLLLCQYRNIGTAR

A short description of test [7]: inhibitors of Sendai virus-induced IRF3 signaling, primary screen, TLR/RLR signaling modifier project, cell-based, Sendai virus stimulus, luciferase, 10K MLSCN set (AID 602276;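 active means inhibition at or above 50% at 10 µM; inactive means inhibition below 50%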;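 further: firefly luciferase from ISG56 promoter only with Renilla not read in this screen; 0% = Sendai virus plus DMSO and 100% = medium plus DMSO without virus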). Particulars: HEK293 RL24 IRF3 luciferase reporter, at 10 µM, stronger effect = higher value. Background: In a reporter assay the amount or activity of a reporter protein is the signal.
The nature of test [8]: inhibitors of poly I:C-induced TLR3 signaling, primary screen, cell-based, poly I:C stimulus, luciferase, 10K MLSCN set (AID 602277;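 active means inhibition of the reporter signal at or above 50%; inactive means inhibition below 50%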). The following applies: HEK293-TLR3 RL24 IRF3 luciferase reporter, at 10 µM, stronger effect = higher value.

Molecules are shown by their SMILES. Active and inactive are the calls of the source.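 How the source made its calls, unless noted: active means fluorescence slope after compound addition differing from the mean of all tested samples at 99.7% confidence, mostly higher but some lower; inactive means the rest.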

Usually inhibition stands for the relative decrease from the control value, in per cent.

Voltage-gated potassium channel subunit beta-2 (Rattus norvegicus), sequence (P62483 whole entry, looked up): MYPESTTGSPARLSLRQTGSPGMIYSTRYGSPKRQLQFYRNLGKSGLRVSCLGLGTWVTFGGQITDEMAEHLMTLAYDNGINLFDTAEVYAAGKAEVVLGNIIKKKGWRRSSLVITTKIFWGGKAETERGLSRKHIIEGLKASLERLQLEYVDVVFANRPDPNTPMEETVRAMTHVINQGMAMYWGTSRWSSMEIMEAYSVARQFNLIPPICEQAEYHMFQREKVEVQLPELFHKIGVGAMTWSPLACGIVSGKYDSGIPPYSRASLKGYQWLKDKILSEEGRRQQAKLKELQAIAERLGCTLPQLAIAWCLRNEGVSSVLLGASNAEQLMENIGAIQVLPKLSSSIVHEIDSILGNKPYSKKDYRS

As for `CSc1ccccc1C(=O)NC1CC2CCC1C2` (configuration not stated), the cell count in test [1] was 246. For the same compound, the inhibition is 4.5% (inactive) in test [1], 15.4% (inactive) in test [3], 24.1% (inactive) in test [7] and 24.1% (inactive) in test [8]. The inhibition of aggregation in test [2] was 13.1% (inactive). Further, the nuclei count in test [2] was determined as 93.5%; in test [3] it was 91.1%. Further, the fluorescence slope in test [4] was -0.535 (inactive); in test [6], 0.00469 (inactive). Also, the NADPH fluorescence slope in test [5] was -1.1e-05 (inactive).
As to `O=C(C1CCC1)N1CCc2cc(S(=O)(=O)N3CCc4ccccc4C3)ccc21`, the cell count in test [1] turned out to be 299. The inhibition in test [1] is 0% (inactive); in test [3], -0.1% (inactive); in test [7], -7.83% (inactive); in test [8], 4.09% (inactive). In addition, the inhibition of aggregation in test [2] is 8.8% (inactive). Moreover, the nuclei count is 113% in test [2] and 118% in test [3]. Besides, the values for the fluorescence slope in test [4] and in test [6] were -0.411 (inactive) and 0.00795 (inactive), respectively. In addition, the NADPH fluorescence slope in test [5] was 7.8e-05 (inactive).
As to `CCOc1cccc(Oc2ccc(C(F)(F)F)cn2)c1`, in test [1], the cell count worked out at 664. The inhibition in test [1] is -8% (inactive); in test [3], 8.4% (inactive); in test [7], 5.91% (inactive); in test [8], 3.43% (inactive). Besides, in test [2], the inhibition of aggregation is -17.4% (inactive). Moreover, the nuclei count in test [2] turned out to be 120%; in test [3], 97.3%. Also, the fluorescence slope in test [4] was -0.526 (inactive); in test [6] it was 0.00424 (inactive). For the same compound, the NADPH fluorescence slope in test [5] is 1.7e-05 (inactive).
Turning to `COC(=O)Cc1c(C)nc2nc(-c3ccccc3)[nH]n2c1=O`, the cell count in test [1] turned out to be 615. Further, the inhibition in test [1] is 1.9% (inactive); in test [3], -15.7% (inactive); in test [7], 0.882% (inactive); in test [8] it was 6.76% (inactive). Also, the inhibition of aggregation in test [2] is 18.9% (inactive). Moreover, the nuclei count worked out at 68% in test [2] and 97.2% in test [3]. In addition, the fluorescence slope in test [4] was -0.474 (inactive); in test [6] it was 0.00459 (inactive). The NADPH fluorescence slope in test [5] was -9.1e-06 (inactive).
Consider `C=CCC(NCc1ccco1)c1ccc(OC)cc1OC` (configuration not stated), for which the cell count in test [1] is 697. Also, the inhibition in test [1] was 7.5% (inactive); in test [3], -94.5% (inactive); in test [7] it was 12.6% (inactive); in test [8] it was 18.9% (inactive). Also, the inhibition of aggregation in test [2] is 4.4% (inactive). The nuclei count was found to be 110% in test [2] and 108% in test [3]. Besides, the fluorescence slope is -0.597 (inactive) in test [4] and 0.00584 (inactive) in test [6]. Moreover, the NADPH fluorescence slope in test [5] was 2.3e-05 (inactive).
On to `CCOC(=O)C1CCCN(Cc2nc(N)nc(Nc3ccccc3)n2)C1` (configuration not stated), for which, in test [1], the cell count turned out to be 741. For the same compound, the inhibition in test [1] was -4.7% (inactive); in test [3], -49.1% (inactive); in test [7], 22.1% (inactive); in test [8], 16.8% (inactive). The inhibition of aggregation in test [2] was -2.7% (inactive). For the same compound, the values for the nuclei count in test [2] and in test [3] were 104% and 106%, respectively. The fluorescence slope is -0.57 (inactive) in test [4] and 0.0052 (inactive) in test [6]. Further, the NADPH fluorescence slope in test [5] was -4.6e-05 (inactive).
Take `Cc1ccc2c(c1)c1c(n2CC(O)Cn2c(C)nc3ccccc32)/C(=N\O)CCC1` (configuration not stated): the cell count in test [1] came out at 459. The inhibition in test [1] is 2.7% (inactive); in test [3] it was -15.9% (inactive); in test [7] it was 7.68% (inactive); in test [8] it was -1.8% (inactive). For the same compound, the inhibition of aggregation in test [2] was -25.1% (inactive). In addition, the nuclei count in test [2] came to 14.1%; in test [3], 103%. Moreover, the fluorescence slope is -0.433 (inactive) in test [4] and 0.00656 (inactive) in test [6]. Moreover, in test [5], the NADPH fluorescence slope was 9.2e-05 (inactive).

The values above are taken from PubChem BioAssay.
